Bioassay records from PubChem.
Biofilm kill mix: mixtures killing C. albicans biofilm; C. albicans biofilm persisters + clotrimazole, fluorescence viability; primary screen in compound mixtures of four per well; inhibition, % at 7.6 µM; 120,000 compounds, 0.02% hits; AID 1242;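 active = inhibition above 30.3% in the primary screen of four-compound pools, then above 30% when the compound was retested; inconclusive = passed the primary limit but could not be retested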;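 note: compounds exposed to preformed 24 h biofilms for 48 h; 0% = untreated biofilm control and 100% = clotrimazole plus chlorhexidine kill blank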
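Incubation: 24 h biofilm formation, then 48 h compound exposure, 37 °C | Material: C. albicans biofilms | Buffer or medium: RPMI/MOPS medium, pH 7.0 | Measured by: 2-h Alamar Blue fluorescence, 535/590 nm excitation/emission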
ROMK primary: modulates human ROMK potassium channel activity; P48048; Tet-inducible ROMK, thallium flux fluorescence; actives lie on both sides; B-score at 10 µM; 130,000 compounds, 2% hits; AID 1918;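 active = signal ratio slope over the read window, or its plate-corrected B-score, at least 3 SD from the plate mean, either direction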;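 note: B-score of the F/F0 ratio slope over 7 to 12 s after thallium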
Target sequence (P48048 whole entry, looked up): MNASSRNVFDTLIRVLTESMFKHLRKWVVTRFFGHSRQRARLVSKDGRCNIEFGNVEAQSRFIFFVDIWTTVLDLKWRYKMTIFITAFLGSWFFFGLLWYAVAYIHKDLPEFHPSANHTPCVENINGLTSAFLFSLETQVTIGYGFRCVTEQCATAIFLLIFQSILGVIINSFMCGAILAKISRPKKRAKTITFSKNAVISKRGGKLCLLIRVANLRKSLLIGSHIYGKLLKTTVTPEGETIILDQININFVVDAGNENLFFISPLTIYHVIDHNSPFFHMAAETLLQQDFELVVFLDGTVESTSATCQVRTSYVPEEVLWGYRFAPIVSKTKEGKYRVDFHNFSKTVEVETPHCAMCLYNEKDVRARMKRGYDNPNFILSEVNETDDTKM
Pf gamet viab: inhibitors of late stage P. falciparum gametocyte viability; P. falciparum stage V gametocytes, ATP luminescence, 24 h; inhibition, % at 10.9 µM; 150,000 compounds, 0.065% hits;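 active = inhibition above the mean plus 3 SD of compounds within the control limits, set per campaign, cut at about 38% in these data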;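 note: 0% = DMSO wells and 100% = medium only without gametocytes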
ROMK retest: retested hit modulating human ROMK potassium channel; ROMK thallium flux, fluorescence ratio; stronger effect = lower value; shares compounds with ROMK primary; AID 1917; normalized thallium flux (F/F0 slope) at 10 µM; 3,000 compounds, 54% hits;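 active = Flux at 10 µM at least 3 SD below or above vehicle control mean in one or both replicates; inconclusive = no clear call, values can overlap the other calls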
Numbers without * were called inactive; ? = inconclusive; · = no result shown. This excerpt belongs to a sample that is enriched for hits.

SMILES	Biofilm kill mix	ROMK primary	Pf gamet viab	ROMK retest
Cc1cc(-c2cc(-c3ccc(Cl)cc3)nc(N)c2C#N)co1	·	-0.39	13	·
COC(=O)c1ccc(N=NNc2cccc(Br)c2)cc1	14	-8.3e-05	4	·
CCOC(=O)C1CCCN(C(=O)c2cnn3c(C(F)F)cc(-c4ccc(C)cc4)nc23)C1 (stereo not drawn)	·	·	5	0.073
CN(C)CC/C=C1/c2ccccc2Sc2ccc(Cl)cc21	5	·	21	·
CC(C)c1nc2sc3c(=O)[nH]cnc3c2c2c1CCC2	-3	2.3	-3	·
CC[C@@H]1C(=O)[C@H](Cc2ccccc2)[C@H]2CCCC(=O)N3CC[C@@H]1[C@@H]23	·	·	10	·
COc1ccccc1Nc1nc(-c2c(C)nc3ncccn23)cs1	20	1.2	7	·
Cc1nn(Cc2ccccc2)c(C)c1/C=N/NC(=O)c1ccccc1O	15	·	6	·
Cc1nc(SCC(=O)Nc2ccc3c(c2)OCO3)c(C#N)c2c1CCCC2	·	-0.2	·	·
O=Cc1s/c(=N\S(=O)(=O)c2ccccc2)n(CCCCl)c1Cl	25	-6.1*	·	0.043*
O=C(COC(=O)c1ccc(NS(=O)(=O)c2cccs2)cc1O)NCc1ccccc1	-2	3.6*	14	0.084
CN(Cc1cn(-c2ccccc2)nc1-c1ccc2c(c1)OCO2)Cc1nccn1C	1	0.017	-12	·
COc1cc(CN2CCN(C(=O)CC(C)C)CC2)c([N+](=O)[O-])cc1OC	·	·	-7	·
COc1ccc(C2C(C#N)=C(N)OC(C(C)(C)C)=C2C#N)cc1OC (stereo not drawn)	·	-2.3*	·	0.068*
COc1ccc(-c2nn(-c3ccccc3)cc2C(=O)Nc2nccs2)cc1	·	-1.8	-8	·
Cc1ccc(NC(=S)N(CCCN2CCCC2)Cc2cccn2Cc2ccc(Cl)cc2)cc1C	21	-2.8*	6	0.062*
Cc1cc[n+](-c2[nH]c(=O)sc2/C=N/N=C(\[O-])c2ccccc2)cc1	21	·	4	·
CNC(=S)NNC(=O)CSCc1c(Cl)cccc1Cl	9	·	-18	·
O=S(=O)(c1ccc(S(=O)(=O)N2CCOCC2)cc1)N1CCCC1	21	·	·	·
O=[N+]([O-])c1ccc2c(c1)nc1n2CCN(C2CCCCC2)C1	14	-5.9*	-14	0.053*
COc1cc(CC(C#N)(CO)c2nc3ccccc3[nH]2)ccc1OC(F)F (stereo not drawn)	4	·	-10	·
CCOc1ccc(C(=O)Nc2ccc3c(c2)OCCO3)cc1[N+](=O)[O-]	17	-3.3*	-3	0.08
CCN(CC)c1ccc2cc(C#N)c(=O)oc2c1	11	·	23	0.046*
CN(Cc1ccccc1NS(=O)(=O)c1ccc(Cl)cc1)C1CCCCC1	9	-1.1	9	·
Cc1cnc([N+](=O)[O-])n1CCOC(=O)NC(=O)c1ccc(F)cc1	9	-0.096	1	·
SMILES	Biofilm kill mix	ROMK primary	Pf gamet viab	ROMK retest
O=C(COc1cccc2cccnc12)N/N=C1\SCC(=O)N1CCc1ccccc1	-2	-0.41	-17	·
c1ccc(CNc2ncnc3scc(-c4cccs4)c23)nc1	18	-1.9	12	·
O=C(C1CCN(Cc2ccc(F)cc2)CC1)N(CCO)Cc1ccccc1	·	·	-28	·
C/C(=N\Nc1ccc([N+](=O)[O-])cc1)c1ccc(O)cc1	12	-4.5*	-16	0.053*
CC(=O)c1cccc(NC(=O)C(C)N2CCc3ccccc3C2)c1 (stereo not drawn)	8	·	-17	·
COc1ccc(NCC(=O)N/N=C2\CCCC(C)C2)cc1 (stereo not drawn)	16	2.1*	-7	0.077
Nc1ccccc1SSc1ccccc1N	18	·	·	·
O=C1C2C3C=CC(C3)C2C(=O)N1c1ccc(-c2nc(-c3ccccc3)nc3ccccc23)cc1 (stereo not drawn)	·	·	-7	·
CCCN1C(=O)/C(=C/c2c(NCCCOCC)nc3c(C)cccn3c2=O)SC1=S	·	-2	·	·
CSc1nsc(SC)c1C(=O)N1CCN(S(=O)(=O)c2ccc(C)cc2)C1C(C)C (stereo not drawn)	9	-3.5*	18	0.064*
COc1ccccc1C1NC(=O)NC(C)=C1C(=O)OC1CCCC(C)C1 (stereo not drawn)	·	·	0	·
Cc1ccc(C)c(/C=C/C(=O)c2ccccc(=O)c2O)c1	9	-2.1	-24	·
OCC1(CCc2ccccc2)CCN(Cc2cc(Cl)ccc2O)CC1	17	-0.37	·	·
CC1=C(C)CS(=O)N(S(=O)(=O)c2ccccc2)C1 (stereo not drawn)	·	-5.5*	3	0.047*
CCN1CCN(c2oc(/C=C/c3ccccc3)nc2C#N)CC1	6	0.41	7	·
COc1ccc(NC(=O)c2cc(=O)[nH]c(=O)[nH]2)cc1S(=O)(=O)Nc1ccccc1Cl	7	-0.064	9	·
FC(F)(F)c1ccccc1NC(=S)NC1CCN(Cc2ccccc2)CC1	5	-0.68	12	·
C[n+]1ccc(/C=C/c2cccs2)cc1	20	·	-34	·
COCCSc1nc(N)c2c3c(sc2n1)CN(C)CC3	14	·	8	·
COc1ccc(OC)c(CN2CCC(Cc3ccccc3)CC2)c1	·	·	5	·
COc1ccc(Nc2nnc(SCC(=O)NC(=O)Nc3ccc4c(c3)OCCO4)s2)cc1	20	-0.031	-8	·
Cc1cccc(N2CCN(C(c3cccs3)c3nnnn3C(C)(C)C)CC2)c1C (stereo not drawn)	·	0.056	·	·
OC(COCc1cccs1)CN1CCN(c2cccc(Cl)c2)CC1 (stereo not drawn)	19	-2.6*	-8	0.054*
CCOc1cc2c3c(c1)C(C)=CC(C)(C)N3C(=O)C2=O	7	3.2*	4	0.077
C=CCNC(=O)C1(c2ccccc2)CC1(Cl)Cl (stereo not drawn)	9	0.25	-18	·
SMILES	Biofilm kill mix	ROMK primary	Pf gamet viab	ROMK retest
COc1ccc([C@H]2CC(=O)C=C(c3ccc(Cl)c(F)c3)C2)cc1	·	·	5	·
Cc1cc(/C=N/NC(=O)C(=O)NCc2ccccn2)c(C)n1-c1ccccc1	6	2.7*	12	0.089
N#CC1=C(N)Oc2c(ccc3cccnc23)C1c1cccnc1 (stereo not drawn)	·	3.6*	·	?
Cc1nnc(SCC(=O)N2CCN(c3ccccc3)CC2)n(N)c1=O	17	-0.42	2	·
C#CCOCCOCCOCCNc1nc(N2CCN(C(=O)[C@H](CCCCN)n3cc(C(N)COC(=O)C(F)(F)F)nn3)CC2)nc(N2CCN(C(=O)[C@H](CCCCN)n3cc(C(N)CC(C)C)nn3)CC2)n1 (stereo partly drawn)	3	·	·	·
Cc1c([N+](=O)[O-])cc(S(=O)(=O)Nc2ccncc2)cc1[N+](=O)[O-]	16	-4.2*	9	0.079
COc1cc(C2C(C#N)=C(N)Oc3cc(N(C)C)ccc32)cc2c1OCO2 (stereo not drawn)	·	·	·	0.058*
COc1ccccc1CNS(=O)(=O)c1ccc2[nH]cc(C(=O)O)c(=O)c2c1	·	0.4	·	·
O=C(C[n+]1cc(-c2ccc(Cl)cc2)n2c1CCC2)Nc1nc(-c2ccc(F)cc2)cs1	19	-5.8*	-6	0.051*
Cc1ccc(C(=O)NC(=S)NCc2ccco2)cc1	5	0.42	-17	·
C/C(=N\NC(=O)c1cc2ccccc2cc1O)c1cc2ccccc2o1	18	·	2	0.13*
O=C1NC(=O)/C(=C/c2ccc(N3CCOCC3)o2)N1	14	·	-15	·
NC(=O)c1sc2nc(-c3ccccc3)c3c(c2c1N)CCCC3	13	-0.2	0	·
CCCCCc1ccc(-c2nnc(N)s2)cc1	15	-0.35	-8	·
COc1ccc(CN(C2CCCCC2C)S(=O)(=O)c2ccc(S(=O)(=O)N(C)C)cc2)cc1OC (stereo not drawn)	12	·	-23	0.077
CCOC(=O)c1c(CSc2ccccc2)n(C)c2cc(Br)c(OCC(O)CNC(CO)(CO)CO)cc12 (stereo not drawn)	7	-5.2*	5	0.056*
CCn1cc(C(=O)OCC(=O)N(C)C2CCS(=O)(=O)C2)c(=O)c2ccc(C)nc21 (stereo not drawn)	·	0.94	·	·
S=C(Nc1ccccc1Cl)N(Cc1ccccc1)Cc1ccccn1	8	0.48	-13	·
CN(CC1CCCO1)S(=O)(=O)c1ccc(C(=O)Nc2nc(-c3ccccn3)cs2)cc1 (stereo not drawn)	·	·	·	0.072
